According to ChEMBL document CHEMBL4689842, “EUbOPEN Chemogenomics Library wave 1” (2021):

Test system: Fibroblast
Experiment: Multiplex assay against human fibroblast
Assay type: toxicity, cell-based
Summary of the method: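 Live cells carried four stains from seeding: Hoechst33342, BioTracker Green Microtubule Cytoskeleton Dye, MitoTracker Red and Annexin V Alexa Fluor 680. They were imaged on a CQ1 microscope at 37°C and 5% CO2 after compound addition. Using CellPathfinder machine-learning gating, cells were split into Hoechst high-intensity objects or normal cells, normal cells into healthy, pyknosed or fragmented nuclei, and pyknosed cells into mitotic or apoptotic; tubulin, mitochondrial-mass and membrane-permeability phenotypes are per cents of healthy-nucleus cells.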

[1] = 12 h, 1 µM, compound concentration 1 uM, replicate 1
[2] = 12 h, 1 µM, compound concentration 1 uM, replicate 2
[3] = 12 h, 10 µM, compound concentration 10 uM, replicate 1
[4] = 12 h, 10 µM, compound concentration 10 uM, replicate 2
[5] = 24 h, 1 µM, compound concentration 1 uM, replicate 1
[6] = 24 h, 1 µM, compound concentration 1 uM, replicate 2
[7] = 24 h, 10 µM, compound concentration 10 uM, replicate 1
[8] = 24 h, 10 µM, compound concentration 10 uM, replicate 2
[9] = 48 h, 1 µM, compound concentration 1 uM, replicate 1
[10] = 48 h, 1 µM, compound concentration 1 uM, replicate 2
[11] = 48 h, 10 µM, compound concentration 10 uM, replicate 1
[12] = 48 h, 10 µM, compound concentration 10 uM, replicate 2

Structure (SMILES): Cc1c[nH]c2nccc(Oc3c(F)cc(Nc4cc(Cl)nc(N)n4)cc3F)c12 [BAY-549]
- Population Apoptotic (%) [1]: 54%
- Population Fragmented Nuclei (%) [1]: 25%
- Population Healthy Nuclei (%) [1]: 41%
- Population Hoechst High Intensity Objects (%) [1]: 12%
- Population Membrane Permeable-Phenotype (%) [1]: 32%
- Population Mitochondria Different-Phenotype (%) [1]: 3%
- Population Mitotic Cells (%) [1]: 46%
- Population Normal (%) [1]: 87%
- Population Pyknosed Nuclei (%) [1]: 33%
- Population Tubulin-Different-Phenotype (%) [1]: 38%
- Total Cell Count [1]: 172
- Population Apoptotic (%) [2]: 44%
- Population Fragmented Nuclei (%) [2]: 12%
- Population Healthy Nuclei (%) [2]: 73%
- Population Hoechst High Intensity Objects (%) [2]: 5%
- Population Membrane Permeable-Phenotype (%) [2]: 4%
- Population Mitochondria Different-Phenotype (%) [2]: 6%
- Population Mitotic Cells (%) [2]: 55%
- Population Normal (%) [2]: 94%
- Population Pyknosed Nuclei (%) [2]: 14%
- Population Tubulin-Different-Phenotype (%) [2]: 12%
- Total Cell Count [2]: 68
- Population Apoptotic (%) [3]: 66%
- Population Fragmented Nuclei (%) [3]: 23%
- Population Healthy Nuclei (%) [3]: 31%
- Population Hoechst High Intensity Objects (%) [3]: 10%
- Population Membrane Permeable-Phenotype (%) [3]: 21%
- Population Mitochondria Different-Phenotype (%) [3]: 0%
- Population Mitotic Cells (%) [3]: 33%
- Population Normal (%) [3]: 90%
- Population Pyknosed Nuclei (%) [3]: 45%
- Population Tubulin-Different-Phenotype (%) [3]: 21%
- Total Cell Count [3]: 130
- Population Apoptotic (%) [4]: 40%
- Population Fragmented Nuclei (%) [4]: 17%
- Population Healthy Nuclei (%) [4]: 65%
- Population Hoechst High Intensity Objects (%) [4]: 6%
- Population Membrane Permeable-Phenotype (%) [4]: 7%
- Population Mitochondria Different-Phenotype (%) [4]: 10%
- Population Mitotic Cells (%) [4]: 60%
- Population Normal (%) [4]: 93%
- Population Pyknosed Nuclei (%) [4]: 17%
- Population Tubulin-Different-Phenotype (%) [4]: 10%
- Total Cell Count [4]: 62
- Population Apoptotic (%) [5]: 50%
- Population Fragmented Nuclei (%) [5]: 32%
- Population Healthy Nuclei (%) [5]: 40%
- Population Hoechst High Intensity Objects (%) [5]: 10%
- Population Membrane Permeable-Phenotype (%) [5]: 26%
- Population Mitochondria Different-Phenotype (%) [5]: 9%
- Population Mitotic Cells (%) [5]: 50%
- Population Normal (%) [5]: 89%
- Population Pyknosed Nuclei (%) [5]: 27%
- Population Tubulin-Different-Phenotype (%) [5]: 34%
- Total Cell Count [5]: 170
- Population Apoptotic (%) [6]: 46%
- Population Fragmented Nuclei (%) [6]: 8%
- Population Healthy Nuclei (%) [6]: 71%
- Population Hoechst High Intensity Objects (%) [6]: 3%
- Population Membrane Permeable-Phenotype (%) [6]: 5%
- Population Mitochondria Different-Phenotype (%) [6]: 7%
- Population Mitotic Cells (%) [6]: 53%
- Population Normal (%) [6]: 96%
- Population Pyknosed Nuclei (%) [6]: 20%
- Population Tubulin-Different-Phenotype (%) [6]: 18%
- Total Cell Count [6]: 77
- Population Apoptotic (%) [7]: 70%
- Population Fragmented Nuclei (%) [7]: 44%
- Population Healthy Nuclei (%) [7]: 30%
- Population Hoechst High Intensity Objects (%) [7]: 21%
- Population Membrane Permeable-Phenotype (%) [7]: 13%
- Population Mitochondria Different-Phenotype (%) [7]: 13%
- Population Mitotic Cells (%) [7]: 30%
- Population Normal (%) [7]: 78%
- Population Pyknosed Nuclei (%) [7]: 25%
- Population Tubulin-Different-Phenotype (%) [7]: 33%
- Total Cell Count [7]: 152
- Population Apoptotic (%) [8]: 71%
- Population Fragmented Nuclei (%) [8]: 12%
- Population Healthy Nuclei (%) [8]: 62%
- Population Hoechst High Intensity Objects (%) [8]: 5%
- Population Membrane Permeable-Phenotype (%) [8]: 11%
- Population Mitochondria Different-Phenotype (%) [8]: 20%
- Population Mitotic Cells (%) [8]: 28%
- Population Normal (%) [8]: 94%
- Population Tubulin-Different-Phenotype (%) [8]: 20%
- Total Cell Count [8]: 59
- Population Apoptotic (%) [9]: 66%
- Population Fragmented Nuclei (%) [9]: 41%
- Population Healthy Nuclei (%) [9]: 46%
- Population Hoechst High Intensity Objects (%) [9]: 14%
- Population Membrane Permeable-Phenotype (%) [9]: 13%
- Population Mitochondria Different-Phenotype (%) [9]: 1%
- Population Mitotic Cells (%) [9]: 33%
- Population Normal (%) [9]: 85%
- Population Pyknosed Nuclei (%) [9]: 12%
- Population Tubulin-Different-Phenotype (%) [9]: 19%
- Total Cell Count [9]: 170
- Population Apoptotic (%) [10]: 100%
- Population Fragmented Nuclei (%) [10]: 26%
- Population Healthy Nuclei (%) [10]: 72%
- Population Hoechst High Intensity Objects (%) [10]: 11%
- Population Membrane Permeable-Phenotype (%) [10]: 10%
- Population Mitotic Cells (%) [10]: 0%
- Population Normal (%) [10]: 88%
- Population Pyknosed Nuclei (%) [10]: 0%
- Population Tubulin-Different-Phenotype (%) [10]: 5%
- Total Cell Count [10]: 184
- Population Apoptotic (%) [11]: 80%
- Population Fragmented Nuclei (%) [11]: 56%
- Population Healthy Nuclei (%) [11]: 29%
- Population Hoechst High Intensity Objects (%) [11]: 20%
- Population Membrane Permeable-Phenotype (%) [11]: 16%
- Population Mitochondria Different-Phenotype (%) [11]: 16%
- Population Mitotic Cells (%) [11]: 20%
- Population Normal (%) [11]: 79%
- Population Pyknosed Nuclei (%) [11]: 13%
- Population Tubulin-Different-Phenotype (%) [11]: 23%
- Total Cell Count [11]: 180
- Population Apoptotic (%) [12]: 57%
- Population Fragmented Nuclei (%) [12]: 50%
- Population Healthy Nuclei (%) [12]: 45%
- Population Hoechst High Intensity Objects (%) [12]: 17%
- Population Membrane Permeable-Phenotype (%) [12]: 5%
- Population Mitochondria Different-Phenotype (%) [12]: 10%
- Population Mitotic Cells (%) [12]: 42%
- Population Normal (%) [12]: 82%
- Population Pyknosed Nuclei (%) [12]: 3%
- Population Tubulin-Different-Phenotype (%) [12]: 6%
- Total Cell Count [12]: 239
